Assay results published in ChEMBL document CHEMBL5620393, “New aryl and acylsulfonamides as state-dependent inhibitors of Nav1.3 voltage-gated sodium channel” (Eur J Med Chem, 2023).
Calls of active or inactive are those of the source. The rule behind the calls is not given here.

Assays:
[1] = biological target: T1, Sodium channel protein type 5 subunit alpha (Homo sapiens, UniProt Q14524); experiment: Inhibition of human Nav1.5 expressed in CHO cells by automated patch clamp electrophysiology analysis
[2] = biological target: T1, Sodium channel protein type 5 subunit alpha; experiment: Inhibition of human Nav1.5 expressed in CHO cells under tonic pulse 1 by automated patch clamp electrophysiology analysis; assay type: cell-based
[3] = biological target: T1, Sodium channel protein type 5 subunit alpha; experiment: Inhibition of human Nav1.5 expressed in Xenopus laevis oocytes at closed state at 1 uM by two electrode voltage-clamp assay; assay type: cell-based; details: oocyte
Summary of the method: (§1)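 TEVC on Nav channels expressed in Xenopus laevis oocytes. Each oocyte was injected with 50 nL cRNA at 1 ng/nL and recorded 1–4 days later at 18–22 °C. Bath (mM): NaCl 96, KCl 2, CaCl2 1.8, MgCl2 2, HEPES 5, pH 7.4. Electrodes held 3 M KCl at 0.8–1.5 MΩ. Compound tested at 1 μM. Mean ± SD, n ≥ 5.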

[4] = biological target: T2, Sodium channel protein type 9 subunit alpha (Homo sapiens, UniProt Q15858); experiment: Inhibition of human Nav1.7 expressed in CHO cells under inactivated state by automated patch clamp electrophysiology analysis; assay type: cell-based
Target sequence in this assay (Q15858 whole entry): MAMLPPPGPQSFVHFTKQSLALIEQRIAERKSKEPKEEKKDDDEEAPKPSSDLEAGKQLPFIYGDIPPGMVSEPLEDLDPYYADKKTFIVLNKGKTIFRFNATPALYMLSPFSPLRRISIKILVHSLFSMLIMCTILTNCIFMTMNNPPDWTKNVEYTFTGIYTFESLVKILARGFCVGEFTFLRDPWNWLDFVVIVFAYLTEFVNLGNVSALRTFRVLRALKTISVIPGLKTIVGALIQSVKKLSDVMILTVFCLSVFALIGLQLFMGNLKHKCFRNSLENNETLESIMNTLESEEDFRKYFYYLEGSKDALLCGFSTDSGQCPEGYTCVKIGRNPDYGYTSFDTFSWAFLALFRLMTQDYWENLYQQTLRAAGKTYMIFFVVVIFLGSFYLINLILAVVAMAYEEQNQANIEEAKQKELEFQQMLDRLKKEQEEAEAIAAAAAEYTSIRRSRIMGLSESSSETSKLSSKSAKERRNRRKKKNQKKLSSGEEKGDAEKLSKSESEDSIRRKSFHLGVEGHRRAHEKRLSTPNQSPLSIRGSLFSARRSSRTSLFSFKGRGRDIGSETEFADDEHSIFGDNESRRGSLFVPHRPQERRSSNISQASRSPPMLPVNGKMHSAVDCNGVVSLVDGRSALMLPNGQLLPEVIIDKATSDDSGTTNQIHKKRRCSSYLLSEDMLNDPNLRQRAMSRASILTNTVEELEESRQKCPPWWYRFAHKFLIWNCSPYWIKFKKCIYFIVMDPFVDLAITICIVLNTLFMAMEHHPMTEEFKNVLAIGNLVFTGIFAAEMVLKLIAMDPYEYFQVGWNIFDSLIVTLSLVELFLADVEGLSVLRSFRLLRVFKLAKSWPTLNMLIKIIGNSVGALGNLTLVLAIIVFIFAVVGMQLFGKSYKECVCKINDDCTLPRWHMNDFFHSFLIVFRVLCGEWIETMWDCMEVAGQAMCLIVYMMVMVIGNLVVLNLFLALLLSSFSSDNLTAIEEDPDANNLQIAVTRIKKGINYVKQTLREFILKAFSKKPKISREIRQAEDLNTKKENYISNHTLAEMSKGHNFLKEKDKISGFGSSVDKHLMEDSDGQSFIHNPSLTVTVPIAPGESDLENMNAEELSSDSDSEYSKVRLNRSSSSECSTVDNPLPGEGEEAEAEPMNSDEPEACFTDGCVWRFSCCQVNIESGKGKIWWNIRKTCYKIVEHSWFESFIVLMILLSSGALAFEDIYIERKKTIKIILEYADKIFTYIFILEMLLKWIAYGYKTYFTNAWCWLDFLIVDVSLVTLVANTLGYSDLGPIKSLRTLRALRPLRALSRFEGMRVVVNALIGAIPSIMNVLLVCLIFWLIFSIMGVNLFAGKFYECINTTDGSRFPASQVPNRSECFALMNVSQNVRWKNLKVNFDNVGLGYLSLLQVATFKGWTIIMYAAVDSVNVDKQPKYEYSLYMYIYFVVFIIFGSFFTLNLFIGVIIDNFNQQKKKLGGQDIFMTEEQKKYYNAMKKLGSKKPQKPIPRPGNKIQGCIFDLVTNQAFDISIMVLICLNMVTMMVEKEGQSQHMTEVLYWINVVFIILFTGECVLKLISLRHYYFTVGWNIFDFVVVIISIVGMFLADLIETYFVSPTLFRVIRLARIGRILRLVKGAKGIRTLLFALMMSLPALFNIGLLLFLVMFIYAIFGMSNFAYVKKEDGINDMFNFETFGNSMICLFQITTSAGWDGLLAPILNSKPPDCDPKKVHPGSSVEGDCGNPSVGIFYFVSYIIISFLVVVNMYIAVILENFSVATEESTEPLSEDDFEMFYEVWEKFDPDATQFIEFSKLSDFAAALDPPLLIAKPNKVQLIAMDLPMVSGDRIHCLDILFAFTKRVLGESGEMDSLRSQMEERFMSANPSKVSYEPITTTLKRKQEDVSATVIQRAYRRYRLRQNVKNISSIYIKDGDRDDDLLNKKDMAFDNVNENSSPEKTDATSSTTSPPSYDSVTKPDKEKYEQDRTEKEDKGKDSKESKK

[5] = biological target: T2, Sodium channel protein type 9 subunit alpha; experiment: Inhibition of human Nav1.7 expressed in CHO cells under resting state by automated patch clamp electrophysiology analysis; assay type: cell-based
Target sequence in this assay (Q15858 whole entry): as above

[6] = biological target: T1, Sodium channel protein type 5 subunit alpha; experiment: Inhibition of human Nav1.5 expressed in CHO cells under resting state by automated patch clamp electrophysiology analysis; assay type: cell-based
[7] = biological target: T1, Sodium channel protein type 5 subunit alpha; experiment: Inhibition of human Nav1.5 expressed in CHO cells under inactivated state by automated patch clamp electrophysiology analysis; assay type: cell-based
[8] = biological target: Sodium channel protein type 10 subunit alpha (Homo sapiens) (UniProt Q9Y5Y9); experiment: Inhibition of human Nav1.8 expressed in Xenopus laevis oocytes at closed state at 1 uM by two electrode voltage-clamp assay; assay type: cell-based; details: Oocyte
Summary of the method: as §1

[9] = biological target: Sodium channel protein type 4 subunit alpha (Rattus norvegicus) (UniProt P15390); experiment: Inhibition of rat Nav1.4 expressed in Xenopus laevis oocytes at closed state at 1 uM by two electrode voltage-clamp assay; assay type: cell-based; details: Oocyte
Summary of the method: as §1

[10] = biological target: Sodium channel protein type 2 subunit alpha (Rattus norvegicus) (UniProt P04775); experiment: Inhibition of rat Nav1.2 expressed in Xenopus laevis oocytes at closed state at 1 uM by two electrode voltage-clamp assay; assay type: cell-based; details: Oocyte
Summary of the method: as §1

[11] = biological target: Sodium channel protein type 1 subunit alpha (Homo sapiens) (UniProt P35498); experiment: Inhibition of human Nav1.1 expressed in Xenopus laevis oocytes at closed state at 1 uM by two electrode voltage-clamp assay; assay type: cell-based; details: Oocyte
Summary of the method: as §1

[12] = biological target: Sodium channel protein type 8 subunit alpha (Mus musculus) (UniProt Q9WTU3); experiment: Inhibition of mouse Nav1.6 expressed in Xenopus laevis oocytes at closed state at 1 uM by two electrode voltage-clamp assay; assay type: cell-based; details: Oocyte
Summary of the method: as §1

[13] = biological target: T3, Sodium channel protein type 3 subunit alpha (Homo sapiens, UniProt Q9NY46); experiment: Inhibition of human Nav1.3 expressed in CHO cells under resting state by automated patch clamp electrophysiology analysis; assay type: cell-based
[14] = biological target: T3, Sodium channel protein type 3 subunit alpha; experiment: Inhibition of human Nav1.3 expressed in CHO cells under inactivated state by automated patch clamp electrophysiology analysis; assay type: cell-based
[15] = biological target: T2, Sodium channel protein type 9 subunit alpha; experiment: Inhibition of human Nav1.7 expressed in Xenopus laevis oocytes at closed state at 1 uM by two electrode voltage-clamp assay; assay type: cell-based; details: Oocyte
Summary of the method: as §1
Target sequence in this assay (Q15858 whole entry, looked up): as the sequence (Q15858 whole entry) above

[16] = biological target: Sodium channel protein type 3 subunit alpha (Rattus norvegicus) (UniProt P08104); experiment: Inhibition of rat Nav1.3 expressed in Xenopus laevis oocytes at 1 uM under inactivated state by two electrode voltage-clamp assay relative to control; assay type: cell-based; details: Oocyte
Summary of the method: as §1

T3 sequence (Q9NY46 whole entry): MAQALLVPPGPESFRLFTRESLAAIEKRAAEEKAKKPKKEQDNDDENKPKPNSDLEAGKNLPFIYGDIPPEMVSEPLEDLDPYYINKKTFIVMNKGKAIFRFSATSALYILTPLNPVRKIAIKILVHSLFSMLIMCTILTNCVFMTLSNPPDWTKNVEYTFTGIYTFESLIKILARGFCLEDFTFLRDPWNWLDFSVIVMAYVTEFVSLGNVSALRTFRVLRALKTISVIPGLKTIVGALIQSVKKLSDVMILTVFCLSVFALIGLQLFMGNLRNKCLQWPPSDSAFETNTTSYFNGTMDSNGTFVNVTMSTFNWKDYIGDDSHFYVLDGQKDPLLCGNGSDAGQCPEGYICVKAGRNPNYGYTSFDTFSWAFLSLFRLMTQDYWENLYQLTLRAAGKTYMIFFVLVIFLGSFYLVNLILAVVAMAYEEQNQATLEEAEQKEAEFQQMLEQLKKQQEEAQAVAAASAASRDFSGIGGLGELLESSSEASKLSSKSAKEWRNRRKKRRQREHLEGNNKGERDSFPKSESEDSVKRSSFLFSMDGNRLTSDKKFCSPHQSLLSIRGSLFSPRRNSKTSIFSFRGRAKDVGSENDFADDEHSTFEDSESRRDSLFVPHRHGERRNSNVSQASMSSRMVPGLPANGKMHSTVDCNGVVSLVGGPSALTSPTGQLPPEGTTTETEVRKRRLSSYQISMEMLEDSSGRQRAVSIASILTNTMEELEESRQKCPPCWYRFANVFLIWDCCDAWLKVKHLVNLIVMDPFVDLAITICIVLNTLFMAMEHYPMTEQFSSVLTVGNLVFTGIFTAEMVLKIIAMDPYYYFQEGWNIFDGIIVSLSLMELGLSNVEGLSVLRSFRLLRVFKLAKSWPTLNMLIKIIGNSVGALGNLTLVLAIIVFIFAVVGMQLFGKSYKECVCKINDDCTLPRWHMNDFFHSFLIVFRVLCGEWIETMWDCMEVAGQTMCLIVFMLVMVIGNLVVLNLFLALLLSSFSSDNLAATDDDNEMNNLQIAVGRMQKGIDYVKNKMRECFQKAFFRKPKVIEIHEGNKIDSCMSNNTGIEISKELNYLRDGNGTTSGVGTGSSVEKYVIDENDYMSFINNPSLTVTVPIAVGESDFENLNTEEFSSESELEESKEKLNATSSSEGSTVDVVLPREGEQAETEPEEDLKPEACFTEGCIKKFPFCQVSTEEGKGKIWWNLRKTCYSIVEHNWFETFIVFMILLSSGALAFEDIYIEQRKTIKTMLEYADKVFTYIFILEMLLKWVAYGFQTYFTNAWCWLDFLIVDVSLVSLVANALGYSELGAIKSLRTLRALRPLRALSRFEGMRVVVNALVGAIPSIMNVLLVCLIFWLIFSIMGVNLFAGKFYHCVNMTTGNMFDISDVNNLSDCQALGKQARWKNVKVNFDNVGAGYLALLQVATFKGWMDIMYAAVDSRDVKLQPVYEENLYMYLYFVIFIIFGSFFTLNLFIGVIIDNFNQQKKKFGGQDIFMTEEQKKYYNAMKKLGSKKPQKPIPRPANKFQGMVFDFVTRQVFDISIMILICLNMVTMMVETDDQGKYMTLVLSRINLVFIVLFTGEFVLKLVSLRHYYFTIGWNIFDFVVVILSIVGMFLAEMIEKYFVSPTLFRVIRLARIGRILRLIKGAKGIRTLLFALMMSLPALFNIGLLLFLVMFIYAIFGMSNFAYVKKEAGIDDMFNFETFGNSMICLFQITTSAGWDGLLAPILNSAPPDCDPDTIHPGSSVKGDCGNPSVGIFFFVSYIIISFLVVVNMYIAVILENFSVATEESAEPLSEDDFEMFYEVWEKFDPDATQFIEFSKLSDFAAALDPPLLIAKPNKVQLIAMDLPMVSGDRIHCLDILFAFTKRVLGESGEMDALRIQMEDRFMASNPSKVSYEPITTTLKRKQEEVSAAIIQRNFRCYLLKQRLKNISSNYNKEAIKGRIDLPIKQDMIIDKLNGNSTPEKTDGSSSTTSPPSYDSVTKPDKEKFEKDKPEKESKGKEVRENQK

| SMILES | IC50 [1] | IC50 [2] | inhibition (INH) [3] | IC50 [13] | IC50 [14] | further results |
| --- | --- | --- | --- | --- | --- | --- |
| CS(=O)(=O)NC(=O)c1ccc(OC[C@@H]2C[C@H]2c2ccccc2)cc1 | > 30 µM | > 30 µM | Not Active | – | – | – |
| CC(=O)NS(=O)(=O)c1ccc(NC(=O)c2cc(Br)c(Br)n2Cc2ccccc2)cc1 | – | – | Not Active | – | – | – |
| O=C(Nc1cccc(S(=O)(=O)Nc2nccs2)c1)c1cc(Br)c(Br)n1Cc1ccccc1 | > 30 µM | > 30 µM | Not Active | – | – | – |
| O=C(Nc1nccs1)c1ccc(NC(=O)[C@@H]2C[C@H]2c2ccccc2)cc1 | > 30 µM | > 30 µM | – | – | – | IC50 [4]: > 30 µM; IC50 [5]: > 30 µM; IC50 [6]: > 30 µM; IC50 [7]: > 30 µM |
| CN(C)CCC=C1c2ccccc2CCc2ccccc21 [AMITRIPTYLINE] | 6.9 µM | 11 µM | – | – | – | IC50 [4]: 2.3 µM; IC50 [5]: 10 µM; IC50 [6]: 20 µM; IC50 [7]: 1.2 µM |
| O=C(Nc1ccc(S(=O)(=O)Nc2nccs2)cc1)c1cccn1Cc1ccc(Cl)cc1 | > 30 µM | > 30 µM | Not Active | – | – | IC50 [4]: 8.4 µM; IC50 [5]: > 30 µM; IC50 [6]: > 30 µM; IC50 [7]: 3.7 µM |
| CS(=O)(=O)NC(=O)c1ccc(NC(=O)c2cccn2Cc2ccc(Cl)cc2)cc1 | – | – | Not Active | > 30 µM | > 30 µM | inhibition [8]: inactive; inhibition [9]: inactive; inhibition [10]: inactive; inhibition [11]: inactive; inhibition [12]: inactive; inhibition [15]: inactive |
| C[C@@H](Oc1ccc(Cl)cc1)C(=O)Nc1ccc(C(=O)NS(=O)(=O)N(C)C)cc1 | – | – | Not Active | – | – | – |
| CS(=O)(=O)NC(=O)c1ccc(NC(=O)c2cc(Br)c(Br)n2Cc2ccccc2)cc1 | – | – | Not Active | – | – | – |
| O=C(Nc1ccc(S(=O)(=O)Nc2nccs2)cc1)C1Cc2cc(Cl)ccc2O1 (centres undefined) | > 30 µM | > 30 µM | Not Active | > 30 µM | 0.24 µM | inhibition [8]: inactive; inhibition [9]: inactive; inhibition [10]: inactive; inhibition [11]: inactive; inhibition [12]: inactive; inhibition [15]: inactive; inhibition [16]: 21% |
| CC1CCCCN1C(=O)c1ccc(NS(=O)(=O)c2ccc3[nH]c(=O)[nH]c3c2)cc1 (centres undefined) | – | – | – | > 30 µM | > 30 µM | – |
| C[C@H](Oc1ccc(Cl)cc1)C(=O)Nc1ccc(C(=O)NS(C)(=O)=O)cc1 | – | – | Not Active | – | – | – |
| CS(=O)(=O)NC(=O)c1ccc(NC(=O)C2CC2c2ccc(F)c(F)c2)cc1 (racemic) | – | – | Not Active | > 30 µM | > 30 µM | inhibition [8]: inactive; inhibition [9]: inactive; inhibition [10]: inactive; inhibition [11]: inactive; inhibition [12]: inactive; inhibition [15]: inactive |
| CC(=O)NS(=O)(=O)c1ccc(NC(=O)c2cccn2Cc2ccccc2)cc1 | – | – | – | > 30 µM | 23 µM | – |
| C[C@@H](Oc1ccc(Cl)cc1)C(=O)Nc1ccc(C(=O)NS(C)(=O)=O)cc1 | – | – | Not Active | – | – | – |
| CS(=O)(=O)NC(=O)c1cccc(OC[C@@H]2C[C@H]2c2ccccc2)c1 | > 30 µM | > 30 µM | Not Active | > 30 µM | > 30 µM | inhibition [8]: inactive; inhibition [9]: inactive; inhibition [10]: inactive; inhibition [11]: inactive; inhibition [12]: inactive; inhibition [15]: inactive |
| O=C(Nc1ccc(S(=O)(=O)Nc2nccs2)cc1)c1cc(Br)c(Br)n1-c1ccccc1 | > 30 µM | > 30 µM | Not Active | – | – | IC50 [4]: 9.3 µM; IC50 [5]: > 30 µM; IC50 [6]: > 30 µM; IC50 [7]: 3.4 µM |
| CC(CCc1ccc(O)cc1)NC(=O)Nc1ccc(S(=O)(=O)N2CCCC2)cc1 (centres undefined) | – | – | – | > 30 µM | 20 µM | – |
| O=C(Nc1ccc(S(=O)(=O)Nc2nccs2)cc1)c1cccn1Cc1ccccc1 | > 30 µM | > 30 µM | Not Active | – | – | – |
| O=C(Nc1ccc(S(=O)(=O)Nc2nccs2)cc1)c1cc(Br)c(Br)n1Cc1ccccc1 | > 30 µM | > 30 µM | Not Active | – | – | IC50 [4]: 7.1 µM; IC50 [5]: > 30 µM; IC50 [6]: > 30 µM; IC50 [7]: 3.5 µM |

| SMILES | IC50 [1] | IC50 [2] | inhibition (INH) [3] | IC50 [13] | IC50 [14] | further results |
| --- | --- | --- | --- | --- | --- | --- |
| O=C(Nc1ccc(S(=O)(=O)Nc2nccs2)cc1)[C@@H]1C[C@H]1c1ccccc1 | – | – | – | – | – | IC50 ([13]; cho): 18 µM; IC50 ([14]; cho): 0.056 µM |
| O=C(Nc1ccc(S(=O)(=O)Nc2nccs2)cc1)c1cccn1-c1ccccc1 | > 30 µM | > 30 µM | Not Active | – | – | – |
| O=C(Nc1cccc(S(=O)(=O)Nc2nccs2)c1)[C@@H]1C[C@H]1c1ccccc1 | > 30 µM | > 30 µM | Not Active | – | – | – |
| CS(=O)(=O)NC(=O)c1ccc(NC(=O)c2cc(Br)c(Br)n2-c2ccccc2)cc1 | – | – | Not Active | – | – | – |
| CC(=O)NS(=O)(=O)c1ccc(NC(=O)c2cc(Br)c(Br)n2-c2ccccc2)cc1 | – | – | – | > 30 µM | 19 µM | – |
| O=C(Nc1cccc(S(=O)(=O)Nc2nccs2)c1)c1cccn1Cc1ccccc1 | > 30 µM | > 30 µM | Not Active | – | – | – |
| CC(Oc1ccc(Cl)cc1)C(=O)Nc1ccc(S(=O)(=O)Nc2nccs2)cc1 (centres undefined) | > 30 µM | > 30 µM | Not Active | > 30 µM | 0.32 µM | inhibition [8]: inactive; inhibition [9]: inactive; inhibition [10]: inactive; inhibition [11]: inactive; inhibition [12]: inactive; inhibition [15]: inactive; inhibition [16]: 21% |
| CS(=O)(=O)NC(=O)c1ccc(NC(=O)[C@@H]2C[C@H]2c2ccccc2)cc1 | – | – | Not Active | > 30 µM | > 30 µM | inhibition [8]: inactive; inhibition [9]: inactive; inhibition [10]: inactive; inhibition [11]: inactive; inhibition [12]: inactive; inhibition [15]: inactive |
| CN(C)S(=O)(=O)NC(=O)c1ccc(NC(=O)[C@@H]2C[C@H]2c2ccccc2)cc1 | – | – | Not Active | – | – | – |
| CC(NS(=O)(=O)c1ccc(C2=CC(c3ccc(Cl)cc3)n3nnnc3N2)cc1)C(=O)O (centres undefined) | – | – | – | > 30 µM | > 30 µM | – |
| CC1CCCC(C)N1S(=O)(=O)c1ccc(NS(=O)(=O)c2ccc3c(c2)CC(=O)N3C)cc1 (centres undefined) | – | – | – | > 30 µM | 28 µM | – |
| Cc1nn(C)cc1/C=C(\C#N)C(=O)Nc1ccc(S(=O)(=O)Nc2nccs2)cc1 | > 30 µM | > 30 µM | Not Active | 26 µM | 3.8 µM | inhibition [8]: inactive; inhibition [9]: inactive; inhibition [10]: inactive; inhibition [11]: inactive; inhibition [12]: inactive; inhibition [15]: inactive |
| CN(C)S(=O)(=O)NC(=O)c1ccc(NC(=O)c2cc3ccccc3o2)cc1 | – | – | Not Active | – | – | – |
| CC(=O)NS(=O)(=O)c1ccc(NC(=O)[C@@H]2C[C@H]2c2ccccc2)cc1 | > 30 µM | > 30 µM | Not Active | – | – | – |
| CN(C)S(=O)(=O)NC(=O)c1ccc(NC(=O)c2cccn2Cc2ccc(Cl)cc2)cc1 | – | – | Not Active | – | – | – |
| Cc1nc(-c2c(Cl)cccc2Cl)sc1C(=O)N[C@@H](Cc1ccccc1)C(=O)O | – | – | Not Active | – | – | – |
| NC1=N[C@H](O)[C@H]2[C@H]3O[C@]4(O)O[C@@H]([C@@H](O)[C@@]2(N1)[C@@H]4O)[C@]3(O)CO [TETRODOTOXIN] | – | – | – | 0.004 µM | 0.001 µM | – |
| O=C(Nc1cccc(S(=O)(=O)Nc2nccs2)c1)c1cccn1Cc1ccc(Cl)cc1 | > 30 µM | > 30 µM | Not Active | – | – | – |
| CC(=O)NS(=O)(=O)c1ccc(NC(=O)CC(C)c2ccccc2)cc1 (centres undefined) | – | – | – | > 30 µM | 21 µM | – |
| CC(=O)NS(=O)(=O)c1ccc(NC(=O)c2cccn2Cc2ccc(Cl)cc2)cc1 | – | – | Not Active | – | – | – |
